Data reported in ChEMBL document CHEMBL3425425, “6-Substituted sulfocoumarins are selective carbonic anhdydrase IX and XII inhibitors with significant cytotoxicity against colorectal cancer cells” (J Med Chem, 2015).
Activity calls are given as the source filed them. The calls are words filed in the database; no cut-off is given here.

Assays:
Carbonic anhydrase 2 = Carbonic anhydrase 2 (Homo sapiens, UniProt P00918); assay: Inhibition of human recombinant carbonic anhdydrase-2 expressed in Escherichia coli pre-incubated for 6 hrs by stopped-flow CO2 hydration assay
Carbonic anhydrase 1 = Carbonic anhydrase 1 (Homo sapiens, UniProt P00915); assay: Inhibition of human recombinant carbonic anhdydrase-1 expressed in Escherichia coli pre-incubated for 6 hrs by stopped-flow CO2 hydration assay
Carbonic anhydrase 9 = Carbonic anhydrase 9 (Homo sapiens, UniProt Q16790); assay: Inhibition of human recombinant carbonic anhdydrase-9 expressed in Escherichia coli pre-incubated for 6 hrs by stopped-flow CO2 hydration assay
HT-29 [1] = assay: Cytotoxicity against human HT-29 cells assessed as reduction in cell viability at 30 to 300 uM incubated for 16 to 72 hrs under hypoxic conditions by MTT assay; type: functional, cell-based
Summary of the method: (§1)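 Cells were kept in high-glucose DMEM with 20% FBS at 37 °C, seeded at 1 × 10^4/well and treated 24 h later at 0–300 μM (0, 30, 100, 300) for 16, 48 or 72 h. Incubation was in a hypoxic chamber (0.1% O2, 5% CO2, residual N2). Viability was measured by MTT (1 mg/mL, 30 min, 37 °C), with DMSO-solubilized formazan read at 550 nm and expressed against untreated control = 100%. Mean ± SEM of three experiments.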

HT-29 [2] = assay: Cytotoxicity against human HT-29 cells assessed as reduction in cell viability at 30 to 300 uM incubated for 16 to 72 hrs under normoxic conditions by MTT assay; type: functional, cell-based
Summary of the method: (§2)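 HT-29 cells were grown in high-glucose DMEM with 20% FBS at 37 °C and plated at 1 × 10^4/well. After 24 h they were exposed to 0, 30, 100 or 300 μM for 16, 48 or 72 h in normoxia (20% O2, air, 5% CO2). Washed cells got 1 mg/mL MTT for 30 min at 37 °C, formazan was dissolved in DMSO and A550 read. Untreated set at 100%. Quadruplicates, ≥3 cell batches; mean ± SEM.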

HT-29 [3] = assay: Cytotoxicity against human HT-29 cells assessed as reduction in cell viability at 100 uM incubated for 72 hrs under hypoxic conditions by MTT assay; type: functional, cell-based; summary of the method: as §1
HT-29 [4] = assay: Cytotoxicity against human HT-29 cells assessed as reduction in cell viability at 100 uM incubated for 72 hrs under normoxic conditions by MTT assay; type: functional, cell-based; summary of the method: as §2
HT-29 [5] = assay: Cytotoxicity against human HT-29 cells assessed as cell viability at 100 uM incubated for 72 hrs under normoxic conditions by MTT assay; type: functional; conditions: HT-29, 72 h, read-out: Activity; summary of the method: as §2
HT-29 [6] = assay: Cytotoxicity against human HT-29 cells assessed as cell viability at 100 uM incubated for 16 hrs under normoxic conditions by MTT assay; type: functional; conditions: HT-29, 16 h, read-out: Activity; summary of the method: as §2
HT-29 [7] = assay: Cytotoxicity against human HT-29 cells assessed as reduction in cell viability at 30 uM incubated for 16 hrs under normoxic conditions by MTT assay; type: functional, cell-based; summary of the method: as §2
HT-29 [8] = assay: Cytotoxicity against human HT-29 cells assessed as cell viability at 100 uM incubated for 72 hrs under hypoxic conditions by MTT assay; type: functional; conditions: HT-29, 72 h, read-out: Activity; summary of the method: as §1
HT-29 [9] = assay: Cytotoxicity against human HT-29 cells assessed as cell viability at 30 uM incubated for 72 hrs under normoxic conditions by MTT assay; type: functional; conditions: HT-29, 72 h, read-out: Activity; summary of the method: as §2
HT-29 [10] = assay: Cytotoxicity against human HT-29 cells assessed as reduction in cell viability at 300 uM incubated for 16 to 72 hrs under normoxic conditions by MTT assay; type: functional, cell-based; summary of the method: as §2
HT-29 [11] = assay: Cytotoxicity against human HT-29 cells assessed as cell viability at 100 uM incubated for 48 hrs under normoxic conditions by MTT assay; type: functional; conditions: HT-29, 48 h, read-out: Activity; summary of the method: as §2

Chain of Carbonic anhydrase 1 (P00915 whole entry): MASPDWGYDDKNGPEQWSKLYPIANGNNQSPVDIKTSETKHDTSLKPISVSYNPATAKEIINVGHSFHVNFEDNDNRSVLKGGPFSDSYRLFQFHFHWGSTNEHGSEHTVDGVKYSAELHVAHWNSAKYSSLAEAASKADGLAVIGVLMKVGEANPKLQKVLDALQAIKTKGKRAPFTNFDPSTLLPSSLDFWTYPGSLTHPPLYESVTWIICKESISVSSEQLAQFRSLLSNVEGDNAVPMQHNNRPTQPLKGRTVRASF

Row | Structure (SMILES) | Ki (Carbonic anhydrase 2) [µM] | Ki (Carbonic anhydrase 1) [µM] | Ki (Carbonic anhydrase 9) [µM] | other results
1 | COc1ccc2c(c1)C=CS(=O)(=O)O2 | > 10 | > 10 | 0.0421 | –
2 | N#Cc1ccc2c(c1)C=CS(=O)(=O)O2 | > 10 | > 10 | 0.0338 | –
3 | C[N+](C)(C)c1ccc2c(c1)C=CS(=O)(=O)O2 | > 10 | > 10 | 0.0096 | Activity (HT-29 [1]): inactive; Activity (HT-29 [2]): inactive
4 | O=C(Nc1ccc2c(c1)C=CS(=O)(=O)O2)c1cccs1 | > 10 | > 10 | 0.0295 | –
5 | O=C(Cc1ccccc1)Nc1ccc2c(c1)C=CS(=O)(=O)O2 | > 10 | > 10 | 0.0813 | –
6 | O=C(Nc1ccc2c(c1)C=CS(=O)(=O)O2)c1ccncc1 | > 10 | > 10 | 0.0077 | Activity (HT-29 [1]): inactive; Activity (HT-29 [2]): inactive
7 | O=C(Nc1ccc2c(c1)C=CS(=O)(=O)O2)c1ccccc1I | > 10 | > 10 | 0.0091 | –
8 | O=C(Nc1ccc2c(c1)C=CS(=O)(=O)O2)c1ccccc1Br | > 10 | > 10 | 0.0097 | Activity (HT-29 [3]): Active; Activity (HT-29 [4]): Active
9 | O=C(Nc1ccc2c(c1)C=CS(=O)(=O)O2)c1cccnc1 | > 10 | > 10 | 0.0105 | –

Now from value to compound, other results behind:

Row | Ki (Carbonic anhydrase 2) [µM] | Ki (Carbonic anhydrase 1) [µM] | Ki (Carbonic anhydrase 9) [µM] | Structure (SMILES) | other results
10 | > 10 | > 10 | 0.009 | Cc1ccc(C(=O)Nc2ccc3c(c2)C=CS(=O)(=O)O3)cc1 | –
11 | > 10 | > 10 | 0.033 | O=C(Nc1ccc2c(c1)C=CS(=O)(=O)O2)c1ccco1 | –
12 | > 10 | > 10 | 0.0056 | CC(C)(C)C(=O)Nc1ccc2c(c1)C=CS(=O)(=O)O2 | –
13 | > 10 | > 10 | 0.0172 | CC(=O)Nc1ccc2c(c1)C=CS(=O)(=O)O2 | –
14 | > 10 | > 10 | 0.0066 | O=C(Nc1ccc2c(c1)C=CS(=O)(=O)O2)c1ccccc1 | viability at 100 µM (HT-29 [5]): 40%; viability at 100 µM (HT-29 [6]): 52%; Activity (HT-29 [7]): Active; viability at 100 µM (HT-29 [8]): 35%; viability at 30 µM (HT-29 [9]): 43%; Activity (HT-29 [10]): inactive; viability at 100 µM (HT-29 [11]): 60%
